Only some compounds are listed: those with a hit (about 3.7% of all), similar ones and a draw of the others.
KCNQ1 block: inhibitors of human KCNQ1 channel, primary screen, cell-based, thallium flux, high-throughput | Potassium voltage-gated channel subfamily KQT member 1 (Homo sapiens), P51787 | CHO-K1 KCNQ1, FluxOR thallium flux fluorescence; hits give high values | B-score at 10 µM | actives 1.3% (n = 310,000) | AID 2642, 2010;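 active = compounds whose thallium flux B-score, printed positive for inhibition, exceeds three library SD while starting fluorescence stays within three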;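 note: channel opened by potassium depolarization with thallium stimulus after 20 min compound exposure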
hERG protect: hERG rescue from dofetilide block, primary screen, cell-based, CHO-hERG, FluxOR thallium flux, dofetilide IC70; Voltage-gated inwardly rectifying potassium channel KCNH2 (Homo sapiens), Q12809; dofetilide IC70 present; activation (rescue from dofetilide block), less the hit threshold, % at 10 µM; actives 0.51% (n = 310,000); AID 1511, 2009;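 active = activation above the mean of controls blocked by dofetilide plus 5 SD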;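 note: thallium influx through hERG after potassium depolarization seen as dye fluorescence rise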
Kir21 block: inhibitors of mouse Kir2.1 inward-rectifier potassium channel | HEK293-Kir2.1, FluxOR thallium flux fluorescence; hits give low values | B-score at 10 µM | actives 0.85% (n = 310,000) | AID 1672, 2009;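 active = fluorescence ratio B-score at or below minus 3 SD of library scores, with starting-brightness B-score within 2 SD, cut at about -4.2 in these data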;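 note: channel flux triggered by added potassium and thallium sulfate stimulus; B-score of peak minus minimum fluorescence over baseline after thallium stimulus; more negative B-score means stronger Kir2.1 block with less thallium influx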
Target sequence (P35561 whole entry, looked up): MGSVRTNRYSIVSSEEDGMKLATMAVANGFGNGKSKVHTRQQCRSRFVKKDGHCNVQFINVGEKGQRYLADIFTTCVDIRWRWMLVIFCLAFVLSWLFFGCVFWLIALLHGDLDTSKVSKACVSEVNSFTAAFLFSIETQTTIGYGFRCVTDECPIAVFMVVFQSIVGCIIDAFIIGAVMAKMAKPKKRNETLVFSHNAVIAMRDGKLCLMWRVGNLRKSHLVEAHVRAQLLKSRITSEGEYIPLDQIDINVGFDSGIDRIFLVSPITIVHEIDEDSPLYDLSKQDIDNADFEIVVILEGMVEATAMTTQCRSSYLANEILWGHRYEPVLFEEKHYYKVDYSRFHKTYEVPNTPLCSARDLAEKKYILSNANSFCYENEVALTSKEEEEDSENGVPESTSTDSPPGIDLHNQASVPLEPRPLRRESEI
KCNK3 block: human KCNK3 channel inhibitors, primary screen, CHO cells, FluxOR thallium flux, B-score; actives 0.84% (n = 340,000); B-score at 10 µM; FluxOR fluorescence; hits give low values;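 active = B-score under library mean minus 4 SD, starting fluorescence ratio at most library mean plus 5 SD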;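 note: more negative B-score means stronger inhibition of thallium flux through KCNK3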
KCNQ1 pot: potentiators or activators of KCNQ1 channel, primary screen, cell-based, thallium flux, high-throughput; Potassium voltage-gated channel subfamily KQT member 1 (Homo sapiens), P51787; CHO-K1 KCNQ1, thallium flux FluxOR fluorescence; hits give high values; B-score at 10 µM; actives 0.35% (n = 310,000); AID 2648, 2010;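 active = fluorescence ratio B-score, a plate-corrected score, at least three library SD, with initial intensity B-score within 5 SD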
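Material: CHO-K1 cells stably expressing KCNQ1. Medium: assay buffer for compound exposure, DMSO matched across wells. Reagent: K+/Tl+ depolarizing stimulus. Compound dosing: single-concentration screen. Times: 37 °C overnight plating, 90-min dark dye load, 20-min compound pretreatment. Technique: FluxOR Tl+ flux fluorescence.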
KCNK9 inh: KCNK9 potassium channel inhibitors, primary screen, HEK293 cells, thallium flux; Potassium channel subfamily K member 9 (Homo sapiens), Q9NPC2; B-score at 10 µM; AID 488922, 2010; FluxOR thallium flux fluorescence; hits give low values; actives 1.2% (n = 310,000);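 active = ratio B-score over 3 SD below the library mean, with starting fluorescence within 5 SD of its mean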;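 note: negative B-score means less thallium flux so channel inhibition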
* hit, by the source's call; i = inactive; nt = no result given.

SMILES | KCNQ1 block | hERG protect | Kir21 block | KCNK3 block | KCNQ1 pot | KCNK9 inh
Cc1ccc(-c2csc(NC(=O)c3cccc(S(=O)(=O)N4CCN(C)CC4)c3)n2)cc1 | i | -4 | 0.25 | i | i | i
COCCNC(=O)c1onc(CSc2cc(C)cc(C)c2)c1C(=O)O | i | -7 | -0.81 | i | i | i
COc1ccc(NS(=O)(=O)c2ccc(C)c(C(=O)N3CC(C)OC(C)C3)c2)cc1 (stereo unspecified) | i | -10 | 0.37 | i | i | i
CC(C)c1ccc(OCC(O)CNC(C)c2ccccc2)cc1 (stereo unspecified) | i | -9 | -6* | i | i | i
COc1cc(/C=C(\C#N)c2nc3ccccc3s2)cc([N+](=O)[O-])c1O | 6* | -17 | -0.51 | i | i | i
CCN(C[C@H]1N[C@@](CC)(C(=O)OC)[C@H]2C(=O)N(C)C(=O)[C@@H]12)S(=O)(=O)c1ccc(OC(F)(F)F)cc1 | nt | nt | nt | i | nt | nt
CC(=O)c1cccc(NC(=O)C(OC(=O)c2ccccc2NS(=O)(=O)c2cccs2)c2ccccc2)c1 (stereo unspecified) | i | -10 | -0.5 | i | i | -7*
O=C(Nn1cnnc1)c1ccc(F)cc1 | i | -2 | 0.68 | i | i | i
O=C(NCCCNC(=O)c1ccc(F)cc1)c1ccc(F)cc1 | i | -3 | 2.4 | i | i | i
O=Cc1ccc(-c2cc(Cl)ccc2Cl)[nH]1 | i | -1 | -0.8 | i | i | -6.7*
Fc1cccc(NC(=S)NCCCN2CCOCC2)c1 | i | -12 | 0.37 | i | i | i
COc1ccc(C[C@H]2CN3C(=NC[C@@H]3C(C)C)N2CCNC(=O)CCC2CCCCC2)cc1 | i | -14 | -6.3* | i | i | i
Cc1ccc(C(=O)N/C(=C\c2ccc(-c3ccc(Cl)cc3)o2)C(=O)NCCCN(C)C)cc1 | i | -23 | -5.3* | i | i | i
O=C(CSc1nnnn1-c1cccc2c1CCCC2)N1CCCCC1 | i | -9 | -4.3* | i | i | i
O=c1ccc(-c2ccc(S(=O)(=O)NCC3CCN(Cc4ccccc4F)CC3)s2)n[nH]1 | i | -6 | 0.28 | i | i | i
COc1ccc(/C=N/NC(=O)c2cc(C34CC5CC(CC(C5)C3)C4)[nH]n2)cc1O | 6* | -12 | -0.25 | i | i | i
O=C1/C(=C\c2ccc(Br)o2)Cc2ccccc21 | i | -5 | -0.61 | i | i | -9.9*
O=[N+]([O-])c1cccc(NC(=S)NCCc2ccccc2)c1 | 8* | -15 | 1.2 | i | i | i
COc1cc(C2c3cc4c(cc3C(OC3OC5COC(c6cccs6)OC5C(O)C3O)C3COC(=O)C23)OCO4)cc(OC)c1O (stereo unspecified) | 8* | -13 | 2.5 | i | i | i
COc1ccc(CN2C(=O)CSCC2=O)cc1OC | i | -6 | 0.25 | i | i | i
CN(C(=S)NC(=O)c1ccc(F)cc1)C1CCCCC1 | i | 3 | 0.26 | i | 8* | i
N#Cc1ccccc1OCC(=O)Nc1ccc(S(=O)(=O)N2CCOCC2)cc1 | nt | nt | nt | i | nt | nt
COc1ccc(-c2c[n+]3c4n2CCCCC4=C(c2ccccc2)C3)cc1 | 7* | -33 | -1.7 | i | i | i
COc1c(Cl)cc(Br)c(OC)c1C(=O)NC(=O)Nc1nc(C)cc(C)n1 | i | -4 | -0.52 | i | i | i
O=S1(=O)CCN(Cc2ccccc2C(F)(F)F)CC1 | i | -2 | 0.51 | i | i | i
SMILES | KCNQ1 block | hERG protect | Kir21 block | KCNK3 block | KCNQ1 pot | KCNK9 inh
O=C(CCN1CCc2ccccc2CC1)c1ccc2c(c1)OCCO2 | i | -31 | -0.84 | i | 10* | i
CC(=O)c1c(C(C)=O)c(C)n(-c2cccc([N+](=O)[O-])c2)c1C | i | -2 | -1.1 | i | i | i
O=C1[C@@H](Oc2ccccc2)[C@@H](c2ccncc2)N1c1ccncc1 | nt | nt | nt | i | nt | nt
CN(C)CCCNc1cc(C(C)(C)C)nc2c(-c3ccccc3)cnn12 | i | -30 | -4.8* | i | i | i
O=C(COc1ccc(Cl)cc1Cl)N/N=C/C1CC=CCC1 (stereo unspecified) | i | -5 | 0.08 | i | i | i
CC12CCC(O)CC1=CCC1C2CCC2(C)c3[nH]ncc3CC12 (stereo unspecified) | nt | nt | nt | i | nt | nt
COc1ccc(CN(C)C(=O)CNC(=O)Cc2cccc3ccccc23)c(OC)c1OC | i | -6 | -0.09 | i | i | i
CC1=C(C(=O)N2CCCC(CCC(=O)NCc3ccccc3F)C2)OCCO1 (stereo unspecified) | i | -7 | -0.01 | i | i | i
CCc1ccc(OCc2nnc(-c3ccccc3Br)o2)cc1 | nt | nt | nt | -9.3* | nt | nt
O=C(O)CCCC(=O)N1CC(=O)Nc2ccccc21 | i | 0 | 0.13 | i | i | i
CN(C)CCCN1c2ccccc2Sc2ccc(C(F)(F)F)cc21 | i | -15 | -5.1* | i | i | i
COc1ccc(S(=O)(=O)N2CCCC2C(=O)Nc2nnc(-c3cccnc3)s2)cc1 (stereo unspecified) | i | 7.5* | 0.57 | i | i | i
Cn1cc(C(C[N+](=O)[O-])c2ccccc2)c2ccccc21 (stereo unspecified) | i | -14 | 0.13 | i | i | i
Cc1ccccc1C(=O)NNC(=O)C(=O)Nc1cccc(Cl)c1C | i | 13* | -0.31 | i | 47* | i
COc1ccc(CCN2CCCC(CN(C)Cc3cc(OC)c(OC)c(OC)c3)C2)cc1 (stereo unspecified) | i | -9 | 1.2 | i | i | i
Cc1ccc(S(=O)(=O)NCc2ccc(C(=O)NCCN(Cc3ccccc3)C(C)C)cc2)cc1 | 6* | -13 | -0.85 | i | i | i
O=C(COC(=O)c1ccccc1Nc1cccc(C(F)(F)F)c1)NCc1ccco1 | i | -1 | 0.8 | -8.9* | i | i
CCCCCCn1c(N2CCN(c3cccc(Cl)c3)CC2)nc2c1c(=O)[nH]c(=O)n2C | i | -3 | -0.31 | i | i | -7.6*
O=C(Nc1nc(-c2cccnc2)cs1)c1ccccc1Cl | i | 41* | 0.19 | i | i | i
O=C(NC(=S)Nc1ccccc1N1CCCC1)c1ccc([N+](=O)[O-])cc1 | i | 8.1* | -0.11 | i | 8* | i
Cc1c(-c2ccccc2)nc2ccccc2c1C(=O)OCC(=O)Nc1ncc(C(F)(F)F)cc1Cl | 9* | -10 | -0.54 | i | i | i

Assay outcomes as filed in PubChem.
